The results in this text go back to ChEMBL document CHEMBL5046223, “AZD5438-PROTAC: A selective CDK2 degrader that protects against cisplatin- and noise-induced hearing loss” (Eur J Med Chem, 2021).

The structures appear in SMILES notation. Activity calls are given as the source filed them. The calls are words filed in the database; no cut-off is given here.

For assay [1], the system named is Protein cereblon/Cyclin-dependent kinase 2 (Mus musculus). Kind of assay: Protac activity at CDK2/CRBN E3 ligase in mouse HEI-OC1 cells assessed as induction of CDK2 protein degradation at 100 nM measured after 24 hrs by Western blot analysis. A general note: A western blot detects proteins with antibodies after separation by electrophoresis.
The target of assay [2] is von Hippel-Lindau E3 ligase/Cyclin-dependent kinase 2 (Mus musculus). Kind of assay: Protac activity at CDK2/VHL E3 ligase in mouse HEI-OC1 cells assessed as induction of CDK2 protein degradation measured after 24 hrs by Western blot analysis.
Assay [3] concerns the target von Hippel-Lindau disease tumor suppressor/CDK2 (Danio rerio) (UniProt Q7ZWB1+Q68EH9). Kind of assay: PROTAC activity at CDK2/VHL E3 ligase in 5 days post fertilization zebrafish assessed as decrease in CDK2 abundance measured after 24 hrs by immunoblot analysis. The following applies: dose 1.0 µM. The method in brief: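 TuAB zebrafish larvae at 4 dpf, kept in E3 medium (pH 7.2) at 28.5°C, exposed 24 h to 0.1 nM–1 μM in E3 (controls 0.1% DMSO). Fish were collected before any ototoxin. Lysates were run at 20–30 μg protein per lane, probed with anti-CDK2 (1:500) against β-actin, and CDK2 bands quantified from three independent experiments.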

The species entered for assay [4] is Danio rerio. The assay can be described thus: Protection of cisplatin-induced ototoxicity in 5 days post fertilization zebrafish assessed as protection neuromast hair cells at 0.001 to 1 nM measured after 24 hrs by fluorescence microscopy. To be noted: dose upper 1.0 µM, time 5.0 day, in the assay text read “0.001 to 1 µM” for “0.001 to 1 nM”. It counts as functional, organism-based. The method in brief: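 Zebrafish larvae at 4 dpf pre-exposed 24 h to 0.1 nM–1 μM in E3, then co-incubated 6 h with compound plus cisplatin 400 μM. After 1 h recovery, fish were fixed in 4% PFA and immunostained for otoferlin. Hair cells in otic, middle and opercular neuromasts were counted manually under a 40x fluorescence objective, 6–8 fish per experiment; mean ± SEM.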

Assay [5] is filed under the species Danio rerio. The assay can be described thus: Protection of kainic acid-induced ototoxicity in 5 days post fertilization zebrafish assessed as protection neuromast hair cells at 5 to 100 nM measured after 24 hrs by fluorescence microscopy. The following applies: dose 5-100 nM, time 5.0 day.

On to `Cc1ncc(-c2ccnc(Nc3ccc(S(=O)(=O)CCCc4cn(CCOCCOCCOCCNc5cccc6c5C(=O)N(C5CCC(=O)NC5=O)C6=O)nn4)cc3)n2)n1C(C)C` (stereo unspecified), for which the result in assay [1] was inactive.

Consider `O=C1CCC(N2C(=O)c3cccc(NCCOCCOCCOCCn4cc(CO[C@H]5CC[C@H](NC(=O)c6n[nH]cc6NC(=O)c6c(F)cccc6F)CC5)nn4)c3C2=O)C(=O)N1` (stereo partly specified), for which the result in assay [1] was inactive.

Usually DC50 stands for the midpoint of the concentration-degradation curve. In the case of `Cc1ncsc1-c1ccc(CNC(=O)[C@@H]2C[C@@H](O)CN2C(=O)[C@@H](NC(=O)COCCn2cc(CCCS(=O)(=O)c3ccc(Nc4nccc(-c5cnc(C)n5C(C)C)n4)cc3)nn2)C(C)(C)C)cc1`, the DC50 in assay [2] worked out at 100 nM. In addition, the outcome (in assay [3]; in the assay listed under Danio rerio [4]; in the assay filed under Danio rerio [5]) was Active.
